Experiment [1] deals with Glutamate NMDA receptor; Grin1/Grin2a (Rattus norvegicus, UniProt P35439+Q00959). Description: Antagonist activity at rat recombinant NR1-NR2A receptor expressed in Xenopus oocytes at holding potential of -40mV by two-electrode voltage-clamp electrophysiology. In kind it is functional, cell-based, Oocyte. Conditions: read-out: IC50; call rule not given here. Summed up: (§1)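 Oocytes expressing rat NR1-1a with NR2A, NR2B, NR2C or NR2D, clamped at −40 mV in Ba2+/HEPES recording solution pH 7.4, 23°C. Current evoked by 100 μM glutamate plus 30 μM glycine. Final DMSO 0.05-0.5%, 5-7 inhibitor concentrations, ≥4 oocytes each. IC50 from Hill fit of normalized mean composite data. […] Some NR2A oocytes given BAPTA-AM or K-BAPTA.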

Experiment [2] addresses Glutamate NMDA receptor; Grin1/Grin2b (Rattus norvegicus, UniProt P35439+Q00960). Description: Antagonist activity at rat recombinant NR1-NR2B receptor expressed in Xenopus oocytes at holding potential of -40mV by two-electrode voltage-clamp electrophysiology. Conditions: read-out: IC50. In kind it is functional, cell-based, Oocyte. Summed up: as §1
In experiment [3] the target is Glutamate NMDA receptor; Grin1/Grin2c (Rattus norvegicus, UniProt P35439+Q00961). Description: Antagonist activity at rat recombinant NR1-NR2C receptor expressed in Xenopus oocytes at holding potential of -40mV by two-electrode voltage-clamp electrophysiology. Type of experiment: functional, cell-based, Oocyte. Summed up: as §1
For experiment [4], the target named is Ionotropic glutamate receptor NMDA 1/2D (Rattus norvegicus, UniProt P35439+Q62645). The experiment is described as follows: Antagonist activity at rat recombinant NR1-NR2D receptor expressed in Xenopus oocytes at holding potential of -40mV by two-electrode voltage-clamp electrophysiology. In kind it is functional, cell-based, Oocyte. Summed up:
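Oocytes expressing rat NR1-1a with NR2A, NR2B, NR2C or NR2D, clamped at −40 mV in Ba2+/HEPES recording solution pH 7.4, 23°C. Current evoked by 100 μM glutamate plus 30 μM glycine. Final DMSO 0.05-0.5%, 5-7 inhibitor concentrations, ≥4 oocytes each. IC50 from Hill fit of normalized mean composite data. Some NR2A oocytes given BAPTA-AM or K-BAPTA.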

The target in a further experiment is Glutamate receptor 1 (Rattus norvegicus, UniProt P19490). The experiment is described as follows: Antagonist activity at rat recombinant GLuR1 expressed in Xenopus oocytes assessed as inhibition of glutamate-induced current by two-electrode voltage-clamp electrophysiology. In kind it is functional, cell-based, Oocyte. Summed up: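 Two-electrode voltage clamp at −40 mV on Xenopus oocytes expressing rat GluR1, perfused with 90 NaCl, 1.0 KCl, 0.5 BaCl2, 0.005 EDTA, 10 HEPES (mM), pH 7.4, 23°C; activated by 100 μM glutamate. From 20 mM DMSO stocks, 5-7 concentrations, ≥4 oocytes each. Hill fit to mean composite curves normalized to control, minimum usually fixed at 0. Response >75% at 100 μM reported as >300 μM.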

Experiment [5] concerns the target Glutamate receptor ionotropic, kainate 2 (Rattus norvegicus, UniProt P42260). Description: Antagonist activity at rat recombinant GLuR6 expressed in Xenopus oocytes assessed as inhibition of glutamate-induced current by two-electrode voltage-clamp electrophysiology. Conditions: oocyte. In kind it is functional, cell-based. Summed up:
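Rat GluR6 expressed in Xenopus oocytes, pretreated with 10 μM concanavalin A for 10 min, then activated by 100 μM glutamate. Cells were held at −40 mV in 90 mM NaCl, 1.0 KCl, 0.5 BaCl2, 0.005 EDTA and 10 HEPES, pH 7.4, at 23°C. Compounds were diluted from 20 mM DMSO stocks, final DMSO 0.05-0.5%. Concentration-effect curves were recorded.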

The species entered for experiment [6] is Rattus norvegicus. The experiment is described as follows: Selectivity ratio of IC50 for rat recombinant GLuR1 to IC50 for rat recombinant NR1-NR2D receptor. Summed up:
(§2)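 Ratio of fitted IC50 values, either NR2A/NR2D or GluR1/NR2D, from two-electrode voltage-clamp Hill fits in oocytes. Where noted, calculated from IC50 values rounded to the nearest μM.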

The species named for experiment [7] is Rattus norvegicus. Description: Selectivity ratio of IC50 for rat recombinant NR1-NR2A receptor to IC50 for rat recombinant NR1-NR2D receptor. Summed up:
as §2

Experimental findings from ChEMBL document CHEMBL1212913, “Quinazolin-4-one derivatives: A novel class of noncompetitive NR2C/D subunit-selective N-methyl-D-aspartate receptor antagonists” (J Med Chem, 2010) are described below.

pIC50: −log10 of the molar value.

Sequence of Glutamate NMDA receptor; Grin1/Grin2b (Q00960 whole entry, other chains not shown): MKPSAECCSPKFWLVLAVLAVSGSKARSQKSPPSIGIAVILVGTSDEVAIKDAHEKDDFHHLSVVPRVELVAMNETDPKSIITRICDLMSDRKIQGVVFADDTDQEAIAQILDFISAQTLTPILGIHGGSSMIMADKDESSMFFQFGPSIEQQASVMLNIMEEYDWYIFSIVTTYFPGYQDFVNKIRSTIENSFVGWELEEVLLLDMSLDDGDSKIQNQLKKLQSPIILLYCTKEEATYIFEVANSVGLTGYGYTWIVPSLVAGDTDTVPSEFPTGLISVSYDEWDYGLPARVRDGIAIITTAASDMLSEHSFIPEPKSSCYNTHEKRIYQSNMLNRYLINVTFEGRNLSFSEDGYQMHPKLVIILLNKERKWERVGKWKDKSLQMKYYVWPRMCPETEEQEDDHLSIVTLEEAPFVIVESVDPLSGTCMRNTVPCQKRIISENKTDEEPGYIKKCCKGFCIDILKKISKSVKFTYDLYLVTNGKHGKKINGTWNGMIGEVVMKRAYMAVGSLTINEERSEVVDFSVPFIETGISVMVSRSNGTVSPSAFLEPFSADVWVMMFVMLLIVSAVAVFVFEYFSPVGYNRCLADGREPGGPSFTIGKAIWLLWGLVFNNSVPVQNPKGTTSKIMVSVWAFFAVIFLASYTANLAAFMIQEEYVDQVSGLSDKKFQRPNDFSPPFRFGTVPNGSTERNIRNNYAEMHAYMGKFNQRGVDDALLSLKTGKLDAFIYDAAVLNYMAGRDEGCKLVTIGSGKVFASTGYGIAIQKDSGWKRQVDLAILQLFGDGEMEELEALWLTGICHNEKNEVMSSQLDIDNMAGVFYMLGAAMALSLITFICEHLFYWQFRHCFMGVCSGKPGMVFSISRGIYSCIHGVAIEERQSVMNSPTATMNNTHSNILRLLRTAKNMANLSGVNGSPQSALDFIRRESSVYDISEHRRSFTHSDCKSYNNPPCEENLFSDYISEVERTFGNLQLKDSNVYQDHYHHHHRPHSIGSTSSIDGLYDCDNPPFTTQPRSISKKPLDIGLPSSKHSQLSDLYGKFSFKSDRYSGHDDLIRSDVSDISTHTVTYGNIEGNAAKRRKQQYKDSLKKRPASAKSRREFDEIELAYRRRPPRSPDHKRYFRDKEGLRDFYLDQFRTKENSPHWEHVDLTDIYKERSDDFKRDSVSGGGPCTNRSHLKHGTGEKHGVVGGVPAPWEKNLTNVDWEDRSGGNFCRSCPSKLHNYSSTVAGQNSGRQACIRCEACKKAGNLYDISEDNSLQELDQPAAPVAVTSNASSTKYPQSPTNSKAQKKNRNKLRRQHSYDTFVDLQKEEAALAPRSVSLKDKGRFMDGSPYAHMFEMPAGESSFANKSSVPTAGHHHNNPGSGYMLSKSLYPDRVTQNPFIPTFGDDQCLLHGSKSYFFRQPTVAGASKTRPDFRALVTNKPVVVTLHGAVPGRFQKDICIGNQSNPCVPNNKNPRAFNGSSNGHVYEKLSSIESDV
Sequence of Glutamate receptor 1 (P19490 whole entry, the tested form may be a part): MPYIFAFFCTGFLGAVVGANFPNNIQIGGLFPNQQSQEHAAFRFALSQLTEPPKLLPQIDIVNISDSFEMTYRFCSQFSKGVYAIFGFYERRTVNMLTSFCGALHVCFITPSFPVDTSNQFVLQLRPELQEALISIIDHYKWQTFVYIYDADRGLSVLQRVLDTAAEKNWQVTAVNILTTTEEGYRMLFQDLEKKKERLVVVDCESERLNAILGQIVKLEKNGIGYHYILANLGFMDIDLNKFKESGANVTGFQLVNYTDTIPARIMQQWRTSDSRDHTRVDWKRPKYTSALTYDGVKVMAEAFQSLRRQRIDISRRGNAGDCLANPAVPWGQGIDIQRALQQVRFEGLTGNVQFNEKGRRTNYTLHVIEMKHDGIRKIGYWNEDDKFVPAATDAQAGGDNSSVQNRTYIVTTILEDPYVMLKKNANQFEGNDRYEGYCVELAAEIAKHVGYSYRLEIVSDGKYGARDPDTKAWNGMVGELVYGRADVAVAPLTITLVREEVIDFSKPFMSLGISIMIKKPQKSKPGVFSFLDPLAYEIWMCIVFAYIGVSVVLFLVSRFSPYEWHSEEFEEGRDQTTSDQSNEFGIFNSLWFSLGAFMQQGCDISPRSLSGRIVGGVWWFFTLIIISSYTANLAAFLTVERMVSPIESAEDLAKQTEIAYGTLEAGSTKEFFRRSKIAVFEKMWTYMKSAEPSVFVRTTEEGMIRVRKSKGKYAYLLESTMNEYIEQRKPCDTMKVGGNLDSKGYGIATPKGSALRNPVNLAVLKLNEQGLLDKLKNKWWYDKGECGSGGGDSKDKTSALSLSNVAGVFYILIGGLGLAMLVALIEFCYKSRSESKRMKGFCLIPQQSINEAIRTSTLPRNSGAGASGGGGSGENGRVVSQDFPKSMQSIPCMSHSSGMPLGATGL
Sequence of Glutamate NMDA receptor; Grin1/Grin2a (Q00959 whole entry, other chains not shown): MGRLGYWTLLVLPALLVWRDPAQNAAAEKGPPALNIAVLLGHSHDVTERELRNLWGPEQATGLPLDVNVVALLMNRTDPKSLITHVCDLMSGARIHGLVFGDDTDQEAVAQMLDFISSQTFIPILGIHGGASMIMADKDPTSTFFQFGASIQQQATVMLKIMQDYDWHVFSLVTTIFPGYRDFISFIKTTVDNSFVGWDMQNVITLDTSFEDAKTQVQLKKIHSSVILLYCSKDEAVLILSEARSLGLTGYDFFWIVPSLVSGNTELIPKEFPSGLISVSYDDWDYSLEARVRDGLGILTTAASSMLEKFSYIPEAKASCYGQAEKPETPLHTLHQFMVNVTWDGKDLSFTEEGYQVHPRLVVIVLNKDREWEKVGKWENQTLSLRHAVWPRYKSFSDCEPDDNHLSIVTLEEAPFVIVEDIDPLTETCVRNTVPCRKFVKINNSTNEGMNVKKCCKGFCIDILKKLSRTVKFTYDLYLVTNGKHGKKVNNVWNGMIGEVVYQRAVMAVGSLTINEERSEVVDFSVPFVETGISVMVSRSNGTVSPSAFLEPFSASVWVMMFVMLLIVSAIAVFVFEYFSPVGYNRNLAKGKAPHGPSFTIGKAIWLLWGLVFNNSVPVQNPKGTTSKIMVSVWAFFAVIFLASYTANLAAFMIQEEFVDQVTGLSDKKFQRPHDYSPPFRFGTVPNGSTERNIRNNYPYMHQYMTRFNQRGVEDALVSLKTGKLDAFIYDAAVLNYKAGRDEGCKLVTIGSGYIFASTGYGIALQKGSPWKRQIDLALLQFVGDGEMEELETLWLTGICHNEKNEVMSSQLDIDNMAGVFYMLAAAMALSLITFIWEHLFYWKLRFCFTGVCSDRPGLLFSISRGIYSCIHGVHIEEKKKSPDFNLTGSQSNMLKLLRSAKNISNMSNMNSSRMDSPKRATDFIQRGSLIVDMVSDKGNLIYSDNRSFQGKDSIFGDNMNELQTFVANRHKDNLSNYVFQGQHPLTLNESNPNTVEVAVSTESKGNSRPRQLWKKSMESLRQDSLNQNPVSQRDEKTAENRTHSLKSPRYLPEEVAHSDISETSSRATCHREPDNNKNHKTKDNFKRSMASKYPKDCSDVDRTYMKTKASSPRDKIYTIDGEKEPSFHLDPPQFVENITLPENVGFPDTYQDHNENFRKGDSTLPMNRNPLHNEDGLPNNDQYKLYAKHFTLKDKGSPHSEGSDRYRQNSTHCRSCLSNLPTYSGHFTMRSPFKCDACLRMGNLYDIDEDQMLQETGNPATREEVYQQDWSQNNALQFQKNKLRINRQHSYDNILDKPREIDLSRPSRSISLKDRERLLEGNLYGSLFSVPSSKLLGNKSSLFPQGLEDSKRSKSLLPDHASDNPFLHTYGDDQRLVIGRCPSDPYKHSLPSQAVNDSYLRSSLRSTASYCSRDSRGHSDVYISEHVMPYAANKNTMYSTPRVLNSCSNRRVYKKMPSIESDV
Sequence of Glutamate NMDA receptor; Grin1/Grin2c (Q00961 whole entry, other chains not shown): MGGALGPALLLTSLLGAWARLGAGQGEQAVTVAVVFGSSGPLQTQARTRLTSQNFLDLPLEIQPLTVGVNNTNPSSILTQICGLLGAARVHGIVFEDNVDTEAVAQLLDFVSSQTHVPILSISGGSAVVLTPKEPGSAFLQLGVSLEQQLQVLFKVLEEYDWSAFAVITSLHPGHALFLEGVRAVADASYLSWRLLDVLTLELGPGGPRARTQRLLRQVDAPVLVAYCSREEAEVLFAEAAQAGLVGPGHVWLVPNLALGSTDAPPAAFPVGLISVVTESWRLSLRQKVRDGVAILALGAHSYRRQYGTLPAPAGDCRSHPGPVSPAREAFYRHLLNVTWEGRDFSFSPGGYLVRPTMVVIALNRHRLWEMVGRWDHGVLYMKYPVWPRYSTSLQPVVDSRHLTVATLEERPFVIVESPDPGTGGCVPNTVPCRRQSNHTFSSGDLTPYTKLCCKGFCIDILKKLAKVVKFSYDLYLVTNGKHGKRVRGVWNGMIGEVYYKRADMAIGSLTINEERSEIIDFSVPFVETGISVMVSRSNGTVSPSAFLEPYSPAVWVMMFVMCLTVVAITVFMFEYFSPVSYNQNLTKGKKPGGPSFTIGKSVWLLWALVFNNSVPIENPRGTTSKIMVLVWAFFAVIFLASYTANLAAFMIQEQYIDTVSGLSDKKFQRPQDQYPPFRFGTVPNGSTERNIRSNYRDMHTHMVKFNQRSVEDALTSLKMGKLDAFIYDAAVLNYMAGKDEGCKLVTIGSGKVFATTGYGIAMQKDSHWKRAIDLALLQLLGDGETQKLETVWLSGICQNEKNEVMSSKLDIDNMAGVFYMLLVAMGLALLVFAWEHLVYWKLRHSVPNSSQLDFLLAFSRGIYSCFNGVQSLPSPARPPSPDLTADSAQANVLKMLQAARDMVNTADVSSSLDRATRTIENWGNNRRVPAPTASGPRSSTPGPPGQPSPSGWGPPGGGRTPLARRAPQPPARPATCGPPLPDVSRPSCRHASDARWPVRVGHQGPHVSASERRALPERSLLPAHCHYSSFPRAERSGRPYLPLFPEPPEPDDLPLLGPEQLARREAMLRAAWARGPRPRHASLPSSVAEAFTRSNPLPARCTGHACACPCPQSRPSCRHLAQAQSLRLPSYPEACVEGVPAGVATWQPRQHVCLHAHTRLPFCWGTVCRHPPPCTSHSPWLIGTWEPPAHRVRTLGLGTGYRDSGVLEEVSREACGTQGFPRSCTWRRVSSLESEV

As for `COc1ccccc1-n1c(/C=C/c2ccccc2[N+](=O)[O-])nc2ccccc2c1=O`, the pIC50 is 5.40 in experiment [1]; 5.15 in experiment [2]; 5.40 in experiment [3]; 5.30 in experiment [4]; 4.85 at Glutamate receptor 1. Further, the IC50 result in experiment [5] is “Not Active”.
Consider `O=C(O)c1ccccc1-n1c(/C=C/c2ccc([N+](=O)[O-])cc2)nc2ccccc2c1=O`, for which the pIC50 in experiment [1] was under 3.52; in experiment [2], 3.71; in experiment [3], under 3.52; in experiment [4] it was 3.56; at Glutamate receptor 1, under 3.52. The IC50 result in experiment [5] is “Not Active”.
Consider `O=C(O)c1ccc(-n2c(/C=C/c3ccc([N+](=O)[O-])cc3)nc3ccccc3c2=O)cc1`, for which the pIC50 is 4.19 in experiment [1]; 4.03 in experiment [2]; 4.82 in experiment [3]; 4.82 in experiment [4]; under 3.52 at Glutamate receptor 1. Besides, the IC50 result in experiment [5] is “Not Active”.
In the case of `O=C(O)c1cccc(-n2c(/C=C/c3ccc([N+](=O)[O-])cc3)nc3ccccc3c2=O)c1`, the negative logarithm of the IC50 (pIC50) in experiment [1] was 3.87; in experiment [2] it was 3.75; in experiment [3], 4.48; in experiment [4], 4.57; on Glutamate receptor 1 it was under 3.52. The IC50 entry in experiment [5] is “Not Active”.
As to `O=C(O)c1cccc(-n2c(/C=C/c3cccc([N+](=O)[O-])c3)nc3ccccc3c2=O)c1`, the pIC50 in experiment [1] was 4.00; in experiment [2], 4.16; in experiment [3], 4.72; in experiment [4], 4.82; at Glutamate receptor 1 it was 4.49. The IC50 entry in experiment [5] was “Not Active”.
With `O=C(O)c1ccc(-n2c(/C=C/c3ccccc3[N+](=O)[O-])nc3ccccc3c2=O)cc1`, the values for the pIC50 in experiment [1], in experiment [2] and in experiment [3] were 4.96, 4.77 and 5.10, respectively. In experiment [5], the IC50 entry was “Not Active”.
As to `O=C(O)c1ccccc1-n1c(/C=C/c2cccc([N+](=O)[O-])c2)nc2ccccc2c1=O`, the pIC50 is under 3.52 in experiment [1]; 3.63 in experiment [2]; 3.59 in experiment [3]; 3.83 in experiment [4]; under 3.52 at Glutamate receptor 1. Moreover, the IC50 entry in experiment [5] is given as “Not Active”.
Regarding `COc1ccc(-n2c(/C=C/c3cccc([N+](=O)[O-])c3)nc3ccccc3c2=O)cc1`, the negative-log IC50 (pIC50) in experiment [1] is under 3.52; in experiment [2], under 3.52; in experiment [3], 3.82; in experiment [4], 3.77; on Glutamate receptor 1 it was 3.75. In addition, the IC50 entry in experiment [5] was “Not Active”.
Regarding `COc1ccc(-n2c(/C=C/c3ccccc3[N+](=O)[O-])nc3ccccc3c2=O)cc1`, the pIC50 in experiment [1] was under 3.52; in experiment [3] it was 3.84; in experiment [4], 3.90; at Glutamate receptor 1, 3.65. For the same molecule, the IC50 result in experiment [5] was “Not Active”.
For `COc1cccc(-n2c(/C=C/c3ccccc3[N+](=O)[O-])nc3ccccc3c2=O)c1`, the pIC50 (in experiment [1]; in experiment [3]; in experiment [4]; at Glutamate receptor 1) was under 3.52 each time. Also, the Ratio IC50 in the experiment filed under Rattus norvegicus [6] is 1. Further, the IC50 result in experiment [5] was “Not Active”.
In the case of `COc1ccc(-n2c(/C=C/c3ccc([N+](=O)[O-])cc3)nc3ccccc3c2=O)cc1`, the pIC50 is under 3.52 in experiment [1]; 4.01 in experiment [2]; 3.74 in experiment [3]; 3.66 in experiment [4]; under 3.52 at Glutamate receptor 1. Moreover, in experiment [5], the IC50 result is on record as “Not Active”.
In the case of `COc1ccccc1-n1c(/C=C/c2cccc([N+](=O)[O-])c2)nc2ccccc2c1=O`, the pIC50 (in experiment [1]; in experiment [3]; in experiment [4]; on Glutamate receptor 1) was under 3.52 throughout. In the experiment filed under Rattus norvegicus [6], the Ratio IC50 stood at 1. In addition, the IC50 result in experiment [5] is recorded as “Not Active”.
Regarding `O=C(O)c1cccc(-n2c(/C=C/c3ccccc3[N+](=O)[O-])nc3ccccc3c2=O)c1`, the pIC50 in experiment [1] is 4.77; in experiment [2] it was 4.70; in experiment [3] it was 5.10; in experiment [4], 5.15; on Glutamate receptor 1 it was 5.30. Besides, the IC50 entry in experiment [5] is given as “Not Active”.
As to `COc1ccccc1-n1c(/C=C/c2ccc([N+](=O)[O-])cc2)nc2ccccc2c1=O`, the pIC50 is under 3.52 in experiment [1]; under 3.52 in experiment [2]; under 3.52 in experiment [3]; 3.54 in experiment [4]; under 3.52 at Glutamate receptor 1. For the same molecule, the Ratio IC50 in the experiment filed under Rattus norvegicus [6] is 1; in the experiment listed under Rattus norvegicus [7] it was over 1. Further, the IC50 result in experiment [5] was “Not Active”.
Regarding `COc1cccc(-n2c(/C=C/c3cccc([N+](=O)[O-])c3)nc3ccccc3c2=O)c1`, the pIC50 in experiment [1] is under 3.52; in experiment [2] it was 3.58; in experiment [3] it was 3.69; in experiment [4], 3.73; at Glutamate receptor 1, under 3.52. Moreover, the Ratio IC50 in the experiment filed under Rattus norvegicus [6] and in the experiment listed under Rattus norvegicus [7] was 2 in each case. The IC50 result in experiment [5] is given as “Not Active”.
`O=C(O)c1ccc(-n2c(/C=C/c3cccnc3)nc3ccc(I)cc3c2=O)cc1`: the pIC50 in experiment [1] was 4.59; in experiment [2] it was 4.51; in experiment [3], 5.22; in experiment [4] it was 5.40; at Glutamate receptor 1, 4.21. In addition, the values for the Ratio IC50 in the experiment filed under Rattus norvegicus [6] and in the experiment listed under Rattus norvegicus [7] were 15 and 7, respectively.
In the case of `COC(=O)c1ccc(-n2c(/C=C/c3cccc([N+](=O)[O-])c3)nc3ccc(OC)cc3c2=O)cc1`, the negative logarithm of the IC50 (pIC50) in experiment [1] is 3.66; in experiment [2], 4.34; in experiment [3] it was 4.41; in experiment [4], 4.42; at Glutamate receptor 1, 3.86. Besides, the Ratio IC50 in the experiment filed under Rattus norvegicus [6] came out at 4; in the experiment filed under Rattus norvegicus [7], 6.
In the case of `O=C(O)c1ccc(-n2c(/C=C/c3cccc([N+](=O)[O-])c3)nc3cc4ccccc4cc3c2=O)cc1`, the pIC50 in experiment [1] is 4.96; in experiment [2], 5.30; in experiment [3], 5.70; in experiment [4], 5.70; on Glutamate receptor 1, 5.40. Besides, the Ratio IC50 stood at 2 in the experiment filed under Rattus norvegicus [6] and 6 in the experiment filed under Rattus norvegicus [7].
Take `CSc1ccc(/C=C/c2nc3ccccc3c(=O)n2-c2ccc(C(=O)O)cc2)cc1`: the pIC50 in experiment [1] was 3.68; in experiment [2] it was 4.10; in experiment [3] it was 4.38; in experiment [4], 4.66; at Glutamate receptor 1, 3.61. The Ratio IC50 in the experiment filed under Rattus norvegicus [6] was found to be 11; in the experiment listed under Rattus norvegicus [7] it was 10.
Take `CC(C)c1ccc2nc(/C=C/c3cccc([N+](=O)[O-])c3)n(-c3ccc(C(=O)O)cc3)c(=O)c2c1`: the pIC50 in experiment [1] is 4.00; in experiment [2], 4.01; in experiment [3], 5.22; in experiment [4], 5.15; on Glutamate receptor 1, 3.70. Further, the figures for the Ratio IC50 in the experiment listed under Rattus norvegicus [6] and in the experiment filed under Rattus norvegicus [7] were 29 and 14, respectively.
Consider `O=C(O)c1ccc(-n2c(/C=C/c3cccc([N+](=O)[O-])c3)nc3ccc(I)cc3c2=O)cc1`, for which the pIC50 is 4.74 in experiment [1]; 5.22 in experiment [2]; 6.00 in experiment [3]; 6.22 in experiment [4]; 4.51 at Glutamate receptor 1. Also, the Ratio IC50 in the experiment listed under Rattus norvegicus [6] is 52; in the experiment filed under Rattus norvegicus [7] it was 18.
Consider `COc1cccc(-n2c(/C=C/c3ccc([N+](=O)[O-])cc3)nc3ccccc3c2=O)c1`, for which the pIC50 (in experiment [1]; in experiment [3]; in experiment [4]; on Glutamate receptor 1) was under 3.52 each time. Also, the Ratio IC50 in the experiment listed under Rattus norvegicus [6] came to 1. Also, in experiment [5], the IC50 result was “Not Active”.
For the molecule `CN(C)c1ccc(/C=C/c2nc3ccccc3c(=O)n2-c2ccc(C(=O)O)cc2)cc1`, the pIC50 was under 3.52 in experiment [1]; under 3.52 in experiment [2]; 4.20 in experiment [3]; 4.28 in experiment [4]; under 3.52 on Glutamate receptor 1. For the same molecule, the Ratio IC50 in the experiment filed under Rattus norvegicus [6] and in the experiment filed under Rattus norvegicus [7] was over 5 each time.
